Assay results: ChEMBL document CHEMBL1125166, “Kinetic and equilibrium binding studies of amsacrine-4-carboxamides: a class of asymmetrical DNA-intercalating agents which bind by threading through the DNA helix” (J Med Chem, 1990)
Several values for one entry are separate records, joined by “and”; a condition that tells them apart may be missing. Identical values can stand only once.

Experiments:
[1] = test system: Nucleic Acid; test: Time constant describing the association profile of calf thymus DNA-drug complexes in 0.1 SHE buffer at 20 degree C after 3 min; assay type: nucleic-acid assay
Method in brief: (§1)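 Stopped-flow association to sonicated calf thymus DNA (~10^6 MW) in 0.1 SHE at 20 °C. Final DNA 200 μM base pairs and final drug 10 μM (ratio 0.05); D/P also varied to 0.10 and 0.20. Absorbance followed at the drug's visible maximum. Traces deconvoluted into exponentials by curve stripping; at least six runs analysed separately and averaged. Amplitudes given as % of summed amplitudes.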

[2] = test system: Nucleic Acid; test: Time constant describing the association profile of calf thymus DNA-drug complexes in 0.1 SHE buffer at 20 degree C after 1 min; assay type: nucleic-acid assay; method in brief: as §1
[3] = test system: Nucleic Acid; test: Time constant describing the association profile of calf thymus DNA-drug complexes in 0.1 SHE buffer at 20 degree C after 2 min; assay type: nucleic-acid assay; method in brief: as §1
[4] = test system: Nucleic Acid; test: (§2) Fraction of the observed equilibrium absorbance change accounted in the kinetic analysis.; assay type: functional; settings: Bos taurus
Method in brief: (§3)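 SDS-induced dissociation by stopped flow. Drug–calf thymus DNA complex (400 μM base pairs, 20 μM drug, 0.1 SHE) mixed 1:1 with 20 mM SDS (monomer) at 20 °C. Finals: 200 μM DNA, 10 μM drug, 10 mM SDS; D/P also 0.2. Absorbance followed at the visible maximum. Time constants and % amplitudes obtained from exponential fitting. Fraction = resolved amplitude over equilibrium absorbance change on SDS addition.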

[5] = test system: Nucleic Acid; test: (§4) Fraction of the observed equilibrium absorbance change accounted in the kinetic analysis on rates with DNA-ligand ratio.; assay type: nucleic-acid assay; settings: Bos taurus
[6] = test system: Nucleic Acid; test: Free drug extinction coefficient in 0.1 SHE buffer at the concentration of 50 uM; 9.4 x 10 e-3 epcilonfor equilibrium binding to calf thymus DNA; settings: Bos taurus
[7] = test system: Nucleic Acid; test: Free drug λmax in 0.1 SHE buffer at the concentration of 50 uM for equilibrium binding to calf thymus DNA
[8] = test system: Nucleic Acid; test: as §4; assay type: functional; settings: Bos taurus
[9] = test system: Nucleic Acid; test: Association constant for binding to poly(dG-dC) DNA in 0.01 SHE buffer, measured by ethidium displacement method; assay type: nucleic-acid assay
Method in brief: (§5)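 Ethidium displacement in 0.01 SHE buffer with poly(dA-dT) or poly(dG-dC). Association constants corrected for quenching.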

[10] = test system: Nucleic Acid; test: as §2; assay type: nucleic-acid assay; method in brief: as §3
[11] = test system: Nucleic Acid; test: Association constant for binding to poly(dA-dT) DNA in 0.01 SHE buffer, measured by ethidium displacement method; assay type: nucleic-acid assay; method in brief: as §5
[12] = test system: Nucleic Acid; test: Percentage of the sum of the amplitudes evaluated in the kinetic experiment on rates with DNA-ligand ratio.; assay type: functional; settings: Bos taurus; method in brief: as §1
[13] = test system: Nucleic Acid; test: Time constant describing the dissociation profile of calf thymus DNA-drug complexes in 0.1 SHE buffer at 20 degree C.; assay type: nucleic-acid assay; method in brief: as §3
[14] = test system: Nucleic Acid; test: Percentage of the sum of the amplitudes in the kinetic experiment.; assay type: nucleic-acid assay; settings: Bos taurus
[15] = test system: Nucleic Acid; test: (§6) Time constant describing the dissociation profile of calf thymus DNA-drug complexes in 0.1 SHE buffer at 20 degree C; assay type: nucleic-acid assay; method in brief: as §3
[16] = test system: Nucleic Acid; test: Association constant for binding to poly(dA-dT) DNA in 0.01 SHE buffer, measured by ethidium displacement method for equilibrium binding to calf thymus DNA; assay type: nucleic-acid assay
[17] = test system: Nucleic Acid; test: Association constant for binding to poly(dG-dC) DNA in 0.01 SHE buffer, measured by ethidium displacement method for equilibrium binding to calf thymus DNA; assay type: nucleic-acid assay
[18] = test system: Nucleic Acid; test: Percentage of the sum of the amplitudes evaluated in the kinetic experiment; assay type: nucleic-acid assay; settings: Bos taurus
[19] = Fraction of the observed equilibrium absorbance change accounted in the kinetic analysis; method in brief: as §3
[20] = test system: Nucleic Acid; test: as §6; assay type: nucleic-acid assay; remark: listed apart in the source
Method in brief: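 Stopped-flow absorbance at 20 °C, read at the visible absorption maxima. The complex was 400 μM sonicated calf thymus DNA (nucleotide pairs) with 20 μM drug in 0.1 SHE, mixed with an equal volume of 20 mM SDS (monomer) in the same buffer. Final: 200 μM DNA bp, 10 μM drug, 10 mM SDS (1 drug : 20 bp). Exponential decay time constants were resolved.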

[21] = test system: Nucleic Acid; test: Percentage of the sum of the amplitudes evaluated in the kinetic experiment.; assay type: functional; settings: Bos taurus; method in brief: as §3
[22] = test system: Nucleic Acid; test: Percentage of the sum of the amplitudes evaluated in the kinetic experiment for binding of compound to a calf thymus DNA; settings: Bos taurus
[23] = test system: Nucleic Acid; test: Fraction of the observed equilibrium absorbance change accounted in the kinetic analysis or binding of compound to a (dG-dC)-DNA; assay type: nucleic-acid assay; settings: Bos taurus
[24] = test system: Nucleic Acid; test: Time constant describing the association profile was studied for variation on rates with DNA-ligand ratio.; assay type: nucleic-acid assay; method in brief: as §1
[25] = test system: Nucleic Acid; test: (§7) Fraction of the observed equilibrium absorbance change accounted in the kinetic analysis off rates with DNA-ligand ratio.; assay type: functional; settings: Bos taurus; method in brief: as §3
[26] = test system: Nucleic Acid; test: Time constant describing the dissociation profile was studied for binding of compound to a poly(dA-dT) DNA; assay type: nucleic-acid assay
[27] = test system: Nucleic Acid; test: Percentage of the sum of the amplitudes evaluated in the kinetic experiment for binding of compound to a (dI-dC)DNA; assay type: functional; settings: Bos taurus
[28] = test system: Nucleic Acid; test: Time constant describing the dissociation profile was studied for binding of compound to a (dA-dT)DNA; assay type: nucleic-acid assay
[29] = test system: Nucleic Acid; test: Time constant describing the association profile was studied for binding of compound to a poly(dA-dT) DNA; assay type: nucleic-acid assay
[30] = test system: Nucleic Acid; test: Fraction of the observed equilibrium absorbance change accounted in the kinetic analysis or binding of compound to a (dA-dT)-DNA; assay type: functional; settings: Bos taurus
[31] = test system: Nucleic Acid; test: Fraction of the observed equilibrium absorbance change accounted in the kinetic analysis or binding of compound to a CT-DNA; assay type: functional; settings: Bos taurus; method in brief: as §3
[32] = test system: Nucleic Acid; test: Time constant describing the dissociation profile was studied for binding of compound to a poly(dG-dC) DNA; assay type: nucleic-acid assay
[33] = test system: Nucleic Acid; test: Percentage of the sum of the amplitudes evaluated in the kinetic experiment for binding of compound to a CT-DNA; assay type: nucleic-acid assay; settings: Bos taurus; method in brief: as §3
[34] = test system: Nucleic Acid; test: as §7; assay type: nucleic-acid assay; settings: Bos taurus; method in brief: as §3
[35] = test system: Nucleic Acid; test: Time constant describing the association profile was studied for binding of compound to a (dA-dT)DNA; assay type: nucleic-acid assay

SMILES	Time constant [1] [ms]	Time constant [2] [ms]	Time constant [3] [ms]	ε (×10^-3) [6]	λmax (nm) [7]	k0 [9] [M⁻¹]	Activity ([10]; Bos taurus)	k0 [11] [M⁻¹]	also measured
COc1cc(NS(C)(=O)=O)ccc1Nc1c2ccccc2nc2c(C(=O)NCCNCCO)cccc12	66	3	18	11.6	441	4.9e+07	69	2.19e+07	Activity [4]: 100; Activity [5]: 69 and 60; Activity [8]: 68
COc1cc(NS(C)(=O)=O)ccc1Nc1c2ccccc2nc2c(C(=O)NCC(=O)NCCNCCO)cccc12	93	5	25	12.3	440	6.61e+07		2.82e+07	Relative amplitude [12]: 33% (2×) and 48% and 37%; Activity [4]: 100; Activity [5]: 74; Activity [8]: 66 and 65; Activity [10]: 66
CNC(=O)c1cccc2c(Nc3ccc(NS(C)(=O)=O)cc3OC)c3ccccc3nc12		2	7	11.6	438	1.51e+06	54 and 79	350000	Time constant [13]: 11 ms and 29 ms; Relative amplitude [14]: 52% [middle of 4 runs]
Nc1c2ccccc2nc2ccccc12				10.1	399				T1 [15]: 3 ms; T2 [15]: 15 ms; k0 [16]: 1.2e+06 M⁻¹; k0 [17]: 1.4e+06 M⁻¹; Relative amplitude [18]: 15% and 12%; Activity [19]: 50
COc1cc(NS(C)(=O)=O)ccc1Nc1c2ccccc2nc2c(C(=O)NCC(O)CO)cccc12 (configuration not stated)	110	8	40	10.4	425	3.71e+07	77 and 88	2.51e+06	
CN(C)CCNC(=O)c1cccc2c(N)c3ccccc3nc12				9.4	407				T1 [2]: 4 ms; T2 [3]: 19 ms; T1 [15]: 6 ms; T2 [15]: 28 ms; T3 [15]: 86 ms; T4 [15]: 428 ms; k0 [16]: 2.24e+07 M⁻¹; k0 [17]: 5e+07 M⁻¹
COc1cc(NS(C)(=O)=O)ccc1Nc1c2ccccc2nc2c(C(=O)NCCO)cccc12	100	4	31	10.4	441	2.4e+06	90 and 80	890000	Time constant [13]: 81 ms and 208 ms
COc1cc(NS(C)(=O)=O)ccc1Nc1c2ccccc2nc2ccccc12				12.1	434	260000	48	290000	Time constant [20]: 2 ms and 6 ms
COc1cc(NS(C)(=O)=O)ccc1Nc1c2ccccc2nc2c(C(=O)NCCCN(C)C)cccc12	66	3	15	11.6	441	3.98e+06	79 and 92	2.34e+06	Relative amplitude [14]: 31% and 39% and 55%
COc1cc(NS(C)(=O)=O)ccc1Nc1c2ccccc2nc2c(C(=O)NCCCO)cccc12	95	4	32	10.9	439	8.12e+06	85 and 72	950000	Time constant [13]: 58 ms and 157 ms; Relative amplitude [21]: 25% and 35%
COc1cc(NS(C)(=O)=O)ccc1Nc1c2ccccc2nc2c(C(=O)NCCN(C)C)cccc12	110	5	24	12.9	442	6.6e+07	62	2.45e+07	Relative amplitude [22]: 64%; Activity [23]: 76 and 99; Time constant [24]: 5 ms; Activity [25]: 97; Time constant [26]: 38 ms; Relative amplitude [27]: 78%; Time constant [28]: 7 ms; Time constant [29]: 16 ms; Activity [4]: 97; Activity [5]: 62 and 60; Activity [30]: 25 and 70; Activity [8]: 72; Activity [31]: 62 and 97; Time constant [32]: 1640 ms and 3500 ms; Relative amplitude [33]: 41%; Activity [34]: 95; Time constant [35]: 3 ms
